# RORa inhibitor = inhibitors of orphan receptor RORA, primary screen, cell-based, luminescence. actives 0.43% (n = 65,000). inhibition, % at 10 µM. Nuclear receptor ROR-alpha (Homo sapiens), P35398. CHO-K1 Gal4-RORA LBD luciferase reporter;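 active means inhibition above the mean of all tested compounds plus 3 SD, cut at about 52% in these data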
# Target sequence (P35398 whole entry, looked up, the tested form may be a part): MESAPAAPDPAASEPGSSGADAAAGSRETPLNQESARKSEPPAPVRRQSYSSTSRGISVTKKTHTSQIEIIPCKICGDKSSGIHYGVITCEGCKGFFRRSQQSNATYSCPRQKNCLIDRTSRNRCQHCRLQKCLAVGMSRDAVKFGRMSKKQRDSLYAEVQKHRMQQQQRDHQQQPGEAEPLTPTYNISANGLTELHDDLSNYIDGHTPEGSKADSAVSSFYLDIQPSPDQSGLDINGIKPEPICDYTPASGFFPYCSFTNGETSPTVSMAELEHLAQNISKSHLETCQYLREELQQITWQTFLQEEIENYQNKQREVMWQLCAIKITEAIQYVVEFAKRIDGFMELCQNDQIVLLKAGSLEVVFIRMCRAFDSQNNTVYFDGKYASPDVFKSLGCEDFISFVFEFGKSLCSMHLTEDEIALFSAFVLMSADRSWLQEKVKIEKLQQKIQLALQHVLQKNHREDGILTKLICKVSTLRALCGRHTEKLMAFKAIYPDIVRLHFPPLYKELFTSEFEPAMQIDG
#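 Material: transiently transfected CHO-K1 cells, Gal4-DBD/human RORA-LBD fusion plus 5xGal4-luciferase reporter; doses: single concentration per compound, 10 µM final; incubation: 20 h at 37 °C; detection: luminescence from basal luciferase reporter expression; read-out: % inhibition of basal luciferase versus +RORA/-RORA DMSO controls; replication: tested once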
# Hits are given with their value; n = inactive. Many of the other results were omitted from the sample, so hits are more common in it than they were.
SMILES,RORa inhibitor
CC1CCc2c(sc3nc(SCc4nc(-c5ccccc5)no4)n(C)c(=O)c23)C1 (configuration not stated),n
c1ccc(-c2cccc(-c3ccccn3)n2)nc1,64
COc1ccc(CNC(=O)CCCCCn2c(SCC#N)nc3cc4c(cc3c2=O)OCO4)cc1,n
CCOC(=O)c1c(C)n(CC(COC(C)=O)OC(C)=O)c2ccc(OC(C)=O)cc12 (configuration not stated),n
COc1ccc(OC)c(NC(=O)CSc2nnnn2-c2ccc3c(c2)OCO3)c1,80
Cc1ccc2[nH]c3c(N4CCCCCC4)ncnc3c2c1,78
COc1cccc2c(=O)n(CC(=O)N3CCN(c4ccccc4)CC3)ccc12,n
CC(C)Oc1ccccc1-c1nc(SCC(=O)O)n[nH]1,n
O=C(Nc1nc(-c2ccccc2)cs1)c1cccs1,n
O=C(N1CCN(Cc2ccc3c(c2)OCO3)CC1)C12CC3CC(CC(C3)C1)C2,n
CCCS(=O)(=O)c1nnnn1-c1cccc(OC)c1,82
O=C(C1CC(=O)N(c2ccccc2)C1)N1CCN(C2=NS(=O)(=O)c3ccccc32)CC1 (configuration not stated),n
O=P(O)(CCc1ccccn1)CN1CCCCC1,n
O=C(Nc1ccc2c(c1)OCCO2)C1CCN(S(=O)(=O)c2ccc(Br)s2)CC1,n
CN1CCN(c2cc(=O)n(C3CCCCC3)c(=O)[nH]2)CC1,n
Cn1c(=O)cc(OCCCC(=O)NCc2ccc3c(c2)OCO3)c2ccccc21,n
COc1ccccc1-c1cc(C(F)(F)F)nc(S(=O)(=O)CCCC(=O)NC(C)C)n1,57
CCOC(=O)N1CCN(C(=O)C(c2ccccc2)c2ccccc2)CC1,n
COc1nc(C)ccc1-c1noc(-c2ccccn2)n1,n
Cc1cccc(C(=O)NC2CCN(CC(=O)N3CCOCC3)CC2)c1,n
Cc1ccnc2nc(C(=O)N3CCN(S(=O)(=O)c4ccccc4)CC3)nn12,n
Cc1ccc2[nH]c3c(N4CCN(Cc5ccc6c(c5)OCO6)CC4)ncnc3c2c1,82
COc1cc(-c2nnc(SCC(=O)N(Cc3ccccc3)C(C)(C)C)o2)cc(OC)c1OC,n
CCOc1cc(N2CCOCC2)c(OCC)cc1NS(=O)(=O)c1ccc(Cl)s1,n
COc1cccc(NC(=O)Cc2nnc(SCC(=O)c3ccccc3)n2C)c1,n
SMILES,RORa inhibitor
c1ccc(-c2nc(N3CCCCCC3)c3ccccc3n2)nc1,79
CCOc1ccccc1N(CC(=O)NC1CCCC1)C(=O)CCC(=O)Nc1cc(C)on1,n
COC(=O)Cn1ncn2c(cc3oc(C)cc32)c1=O,n
COc1ccc(C)cc1S(=O)(=O)N1CCN(c2cccc(C(F)(F)F)c2)CC1,n
CCOc1ccccc1C(=O)Nc1ccc(-c2nnc(-c3ccc(C)cc3)o2)cc1,n
CCc1ccccc1NC(=O)COC(=O)C1CC(=O)N(c2ccc(F)cc2)C1 (configuration not stated),n
O=C(Nc1ccc(S(=O)(=O)N2CCCC2)cc1)c1ccc(CN2CCOCC2)cc1,n
CN(C)CCOC(=O)C1(c2ccccc2)CCOCC1,n
Cn1c(=O)c2c(nc(N3CCCCC3)n2CCSc2nc3ccccc3s2)n(C)c1=O,n
COC(=O)/C(=C1/Oc2cc(C)oc(=O)c2S1)C(F)(F)F,95
Cn1cc(S(=O)(=O)NCc2cccs2)c(=O)n(C)c1=O,n
c1ccc(CCc2nc(-c3ccccn3)no2)cc1,n
Cc1nnc(SC(=O)N2c3ccccc3Sc3ccccc32)s1,71
CCOC(=O)Cn1nnnc1CN(Cc1ccccc1)Cc1cc2cc(CC)ccc2[nH]c1=O,n
COc1ccc(CCC(=O)NCc2cnn(C)c2)cc1,n
Cc1ccc(Nc2cc(C)nn2-c2nc(C)cc(=O)[nH]2)cc1,88
CC1=CC(=C2C(=O)c3ccccc3C2=O)C=C(C)O1,n
O=C(CN(C1CCCCC1)S(=O)(=O)c1ccc(Cl)cc1)NCCCO,n
O=C(Nc1ccccc1)Nc1cccc2cccnc12,n
Cc1cccc(-n2ncc3c(NCc4ccccc4)ncnc32)c1,n
CCOCC(=O)Nc1ccc(S(=O)(=O)Nc2ncccn2)cc1,n
Cn1c(-c2ccccc2)cc2c3no[n+]([O-])c3ccc21,66
C=CCNc1ncnc2c1cnn2-c1cccc(C)c1,n
CC1CCN(c2ccc(C(=O)O)cc2N)CC1,n
CCOc1ccc(-c2nc(CSCC(=O)NCCN3CCOCC3)c(C)o2)cc1,71
SMILES,RORa inhibitor
Cc1cccn2cc(-c3ccccc3)nc12,n
Cc1ccc(-c2cnc(NC(=O)CCC(=O)N3CCCCC3)n2C)cc1,77
COc1cc(CC(NC(C)=O)C(=O)NC2CCN(c3nc(C)cc(C)c3C#N)CC2)cc(OC)c1 (configuration not stated),75
Cc1c(NC(=O)CCC(=O)N2CCCCC2)c(=O)n(-c2ccccc2)n1C,n
CC1CCCCC1NC(=O)CSc1nc2ccccc2c(=O)n1Cc1ccco1 (configuration not stated),n
Cc1cccc(-n2ncc3c(NCCCO)ncnc32)c1,n
Cc1ccc2nc(C(F)(F)F)c(C#N)c(N)c2c1,57
COC(=O)c1cccc(-n2nnnc2SCC(=O)Nc2cc(C)on2)c1,n
O=C(c1cc2ccccc2o1)c1nc2c(n1O)CCCCC2,n
COC(=O)CSc1nnc2c(C)cc3cc4c(cc3n12)OCCO4,n
C=CS(=O)(=O)c1ccc(Oc2ccc(S(=O)(=O)C=C)cc2)cc1,94
Cc1noc(C)c1S(=O)(=O)Nc1ccc(C(=O)N2CCN(c3ccc(Cl)cc3)CC2)cc1,60
CCOC(=O)N1CCN(Cc2nc3c(c(=O)[nH]c(=O)n3C)n2CCCc2ccccc2)CC1,n
CC(=O)Nc1nc2cc3c(cc2s1)OCO3,n
N#CC(C#N)=c1ccc2c(c1)NC1(CCCCC1)N=2,58
NC(=O)CS(=O)(=O)c1nc2ccccc2n1Cc1ccccc1F,n
COc1ccc(NC(=O)c2cnc3ccccn3c2=O)cc1OC,n
CCOC(=O)CN1CC23C=CC(O2)C(C(=O)Nc2ccc(F)c(C)c2)C3C1=O (configuration not stated),n
Cc1cccc(NC(=O)c2cc3ccccc3c(=O)o2)n1,n
C=CCOc1ccc(C2c3c(oc4ccccc4c3=O)C(=O)N2c2ccccn2)cc1OCC (configuration not stated),n
CCN(C(=O)c1cccs1)c1nnc(-c2ccncc2)s1,n
CNc1sc(C(=O)c2cccs2)c(N)c1-c1nc2ccccc2s1,n
Cc1cccc(C)c1OCC(=O)NCc1nnc(SCC(=O)NC2CCCCC2)n1C,n
CC(C)(C)NC(=O)CSc1n[nH]c(=O)n1-c1ccccc1,n
O=C(Nc1ccccc1N1CCN(C(=O)c2ccccc2)CC1)c1cc2ccccc2o1,n
SMILES,RORa inhibitor
CCOC(=O)C1CCCN(c2c(NCCCN3CCCC(C)C3)c(=O)c2=O)C1 (configuration not stated),n
O=C(Nc1nc2cc3c(cc2s1)OCO3)C1=COCCO1,68
O=S(=O)(NCCOC12CC3CC(CC(C3)C1)C2)c1cccc2nsnc12,n
Nc1nc2ccc(Oc3ccccc3)cc2s1,n
NC(=O)CC12CC3CC(C1)CC(CC(N)=O)(C3)C2,n
Cn1cccc1Cc1nnc(SCC(=O)Nc2ccc(F)cc2)n1CCc1ccccc1,n
O=C(NC1CCCc2ccccc21)C1CCN(c2c(N3CCCC3)c(=O)c2=O)CC1 (configuration not stated),n
Cc1ccc2nsnc2c1S(=O)(=O)N1CCN(Cc2ccc3c(c2)OCO3)CC1,n
CNc1nc2c(c(=O)[nH]c(=O)n2C)n1CCOC,n

# Compound activity: PubChem, The Scripps Research Institute Molecular Screening Center
